# From PubChem BioAssay
# KCNK9 inh – inhibitors of human KCNK9 two-pore domain potassium channel. AID 488922. B-score at 10 µM. 310,000 tested, 1.2% active. HEK293 KCNK9, FluxOR thallium flux fluorescence; hits give low values;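 active = ratio B-score over 3 SD below the library mean, with starting fluorescence within 5 SD of its mean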;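 also: negative B-score means less thallium flux so channel inhibition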
# KCNQ1 inh – inhibitors of human KCNQ1 potassium channel; P51787; CHO-K1 KCNQ1, FluxOR thallium flux fluorescence; hits give high values; B-score at 10 µM; 310,000 tested, 1.3% active;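 active = compounds whose thallium flux B-score, printed positive for inhibition, exceeds three library SD while starting fluorescence stays within three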;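 also: channel opened by potassium depolarization with thallium stimulus after 20 min compound exposure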
# hERG protect – compounds protecting human hERG from proarrhythmic drug block; Q12809; CHO-hERG, FluxOR thallium flux, dofetilide IC70 present; activation (rescue from dofetilide block), less the hit threshold, % at 10 µM; 310,000 tested, 0.51% active;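 active = activation above the mean of controls blocked by dofetilide plus 5 SD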;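 also: thallium influx through hERG after potassium depolarization seen as dye fluorescence rise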
# KCNQ1 pot – potentiators or activators of human KCNQ1 potassium channel; CHO-K1 KCNQ1, thallium flux FluxOR fluorescence; hits give high values; B-score at 10 µM; 310,000 tested, 0.35% active;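 active = fluorescence ratio B-score, a plate-corrected score, at least three library SD, with initial intensity B-score within 5 SD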
#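 Doses: Single concentration per compound, DMSO matched to controls | Test system: KCNQ1-transfected CHO-K1 cells | Timing: 90 min dye loading and 20 min compound exposure, both at room temperature | Measured by: Kinetic FluxOR thallium fluorescence, 10-s 1-Hz baseline, 110-s post-stimulus read | Medium: Assay buffer with matched DMSO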
# KCNK3 inh – human KCNK3 channel inhibition, primary screen; 340,000 tested, 0.84% active; O14649; CHO-KCNK3 thallium flux, FluxOR fluorescence; hits give low values; B-score at 10 µM;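 active = B-score under library mean minus 4 SD, starting fluorescence ratio at most library mean plus 5 SD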;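 also: more negative B-score means stronger inhibition of thallium flux through KCNK3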
# Kir21 block – blocks the mouse Kir2.1 inward-rectifier potassium channel; P35561; HEK293-Kir2.1, FluxOR thallium flux fluorescence; hits give low values; B-score at 10 µM; 310,000 tested, 0.85% active;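 active = fluorescence ratio B-score at or below minus 3 SD of library scores, with starting-brightness B-score within 2 SD, cut at about -4.2 in these data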;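 also: channel flux triggered by added potassium and thallium sulfate stimulus; B-score of peak minus minimum fluorescence over baseline after thallium stimulus; more negative B-score means stronger Kir2.1 block with less thallium influx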
# * marks the source's active call; other numbers are inactive results; i = inactive; . = no result given. Only some compounds are listed: those with a hit (about 3.8% of all), similar ones and a draw of the others.
SMILES,KCNK9 inh,KCNQ1 inh,hERG protect,KCNQ1 pot,KCNK3 inh,Kir21 block
CC(C)CCNc1nc(N)c([N+](=O)[O-])c(N2CCCCCC2)n1,i,i,-5,i,i,0.88
CCc1c(-c2n[nH]c(=S)n2Cc2ccccc2)csc1C,i,i,-7,i,i,-9.3*
CCOCCCN(CCC#N)C(=O)C1CCN(S(=O)(=O)c2ccc(-n3cnnn3)cc2)CC1,i,i,-4,i,i,-0.27
COc1cccc(C(=O)Nc2ccc(-c3nc4ccccc4o3)c(O)c2)c1,i,i,-6,i,i,-1
COc1ccc(Cl)cc1NS(=O)(=O)c1cccc(C(=O)NCC(C)(C)N2CCOCC2)c1,.,.,.,.,-9*,.
CC(Oc1ccc(Br)cc1Br)C(=O)Nc1cccnc1 (centres undefined),i,i,12*,i,i,1
Cc1ccc(CNCC(O)c2ccccc2)s1 (centres undefined),i,i,-1,i,i,-5.3*
c1ccc(Nc2c3c(nc4ccccc24)CCC3)cc1,i,i,-12,i,i,-4.9*
O=C(Nc1ccc(OC(=O)c2cccs2)cc1)c1ccco1,i,i,-3,i,i,1.2
COC(=O)C(C)n1nc(C)n(-c2ccc(C)cc2)c1=O (centres undefined),i,i,-11,i,i,0.93
O=C(NC1CC2CCCC(C1)N2C(=O)Nc1ccc(Cl)c(C(F)(F)F)c1)C1CC1 (centres undefined),i,i,-14,i,i,1.3
COc1ccc(-c2[nH]c3ccccc3c2SCCNC(=O)c2cc3ccccc3oc2=O)cc1,i,8*,-16,i,i,0.67
Cc1cc(N2CCCCC2)nc(NCc2ccccc2)n1,i,i,-8,i,i,-6.7*
COc1ccc(N2CCN(C(=O)CCNS(=O)(=O)c3ccc4c(c3)CCC(=O)N4)CC2)cc1,.,.,.,.,i,.
CCOc1ccccc1NC(=O)c1ccc(NC(=O)C2CCCO2)cc1 (centres undefined),i,i,-7,i,i,0.3
Cc1nnc(SCc2cccc([N+](=O)[O-])c2)o1,i,i,-6,i,i,1.2
CC(=O)N(c1nc(CCl)cs1)c1cccc(C)c1C,i,i,-3,i,i,-0.65
COc1ccccc1C1CC(c2ccco2)=NN1c1ccccc1 (centres undefined),-7.6*,i,-6,i,i,-0.26
O=C(c1cccc(S(=O)(=O)N2CCc3ccccc3C2)c1)N1CCN(c2ccccc2)CC1,i,i,-6,i,i,-0.18
CCc1nnc(SCC(=O)Nc2ccccc2)nc1CC,i,i,4.9*,i,i,1.3
CSc1nc2c(c(=O)[nH]1)C(c1ccc(Br)cc1)CC(=O)N2 (centres undefined),i,i,11*,i,i,-0.12
CCC1Oc2ccc(C)cc2N(CC(=O)N2CCCC2)C1=O (centres undefined),i,i,-7,i,i,0.36
Oc1ccc(NCc2cccc(OCc3ccc(F)cc3)c2)cc1,i,i,-23,i,i,1.5
Cc1ccc(C(=O)Nc2ncc([N+](=O)[O-])s2)cc1,i,6*,-2,i,i,0.97
Clc1ncnc2c1oc1ccccc12,i,i,-18,i,i,1.5
SMILES,KCNK9 inh,KCNQ1 inh,hERG protect,KCNQ1 pot,KCNK3 inh,Kir21 block
CC1(C)CC(=O)C2=C(C1)OC1=C(C(=O)CC(C)(C)C1)C2c1ccc(O)cc1O,-7*,7*,-42,i,i,-8.3
Cc1ccc(NC(=S)Nc2ccc(S(=O)(=O)Nc3ncccn3)cc2)cc1Cl,i,10*,-14,i,.,0.41
CCCN1C(=O)/C(=C/c2ccco2)SC1=Nc1ccc(OC)cc1,i,i,-5,i,i,-2
COc1ccc(OC)c(CNC(=O)c2coc(=O)c3ccccc23)c1,i,i,-13,i,i,-0.09
O=C(CSc1nc(Nc2ccccc2)nc(N2CCOCC2)n1)Nc1ccc([N+](=O)[O-])cc1,i,i,-12,i,i,-0.18
CCOc1ccc(-n2cnc3sc(C)c(C)c3c2=O)cc1,i,i,5.6*,i,i,-0.06
O=[N+]([O-])c1ccc(S(=O)(=O)NNC(=S)NCCc2ccccc2)cc1,i,i,-2,i,i,0.82
COc1ccc(C(C(=O)OCCN(C)C)c2ccccc2)cc1 (centres undefined),-6.8*,i,-3,i,i,-1.3
CCn1c(=O)c(-[n+]2ccccc2)c(O)c2ccccc21,i,i,8.3*,i,i,1.5
O=C1NC(c2cccc(Cl)c2)Oc2ccccc21 (centres undefined),i,i,6.3*,i,i,0.55
Cc1ccc(N=C(NO)c2cnccc2C(F)(F)F)c(C)c1,i,i,2,i,i,-0.27
Cc1sc2ncnc(N3CCC(C(=O)N(C)CC(=O)Nc4ccc(Cl)c(C(F)(F)F)c4)CC3)c2c1C,i,9*,-14,i,i,1.4
O=C(NCc1ccccc1)c1onc(CSc2ccc(F)cc2)c1C(=O)NCCCN1CCOCC1,i,i,-15,14*,i,-0.98
O=C(CCC(=O)N1CCOc2ccc(Cl)cc21)NCCCN1CCC(Cc2ccccc2)CC1,i,i,-20,i,i,-6.6*
COc1cc(S(=O)(=O)N2CCOCC2)cc(C(=O)OCC(=O)NCc2ccco2)c1OC,.,.,.,.,i,.
CCSc1nc2ccccc2n1Cc1ccccc1F,i,i,-10,i,i,-2.5
O=S(=O)(c1ccccc1)[C@@]1(c2ccc(Br)cc2)C[C@@H]2ON=C(c3ccccc3)[C@@H]2C1,i,i,-6,i,i,-0.86
CCCCCCN1C=C/C(=C\C=C(C#N)C#N)c2ccccc21,-7.2*,i,-12,i,i,-1.8
Cc1c(/C=N/Nc2nc3ccccc3[nH]2)c2ccccc2n1C,i,7*,-17,i,i,-2.4
O=C(CSc1nc(-c2ccc(F)cc2)cs1)NC(=O)NCc1ccco1,i,i,4.9*,i,i,1.5
CCOC(=O)C(C)Sc1nc(-c2ccccc2)nc2ccccc12 (centres undefined),-7.6*,i,-16,i,i,1.2
COc1cccc(C=NCCCN=Cc2cccc(OC)c2O)c1O,i,i,5.7*,i,i,-1.5
C=C(C)CN1CCN(c2ccc(N3C(=O)CCCC3=O)cc2[N+](=O)[O-])CC1,i,i,-10,i,i,-0.31
O=C(Nc1ccc(S(=O)(=O)Nc2cnc3ccccc3n2)cc1)c1ccc(Cl)cc1Cl,i,i,-4,i,i,1.3
